Assay outcomes as filed in PubChem BioAssay.
An excerpt weighted towards active compounds, which were near 2.1% of everything screened.
RORA act = RORA (human) activation | P35398 | CHO-K1 Gal4-RORA LBD luciferase reporter, luminescence; percent increase over mock-subtracted basal signal | activation, % at 10 µM | 65,000 tested, 1.5% active;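 active = activation above the mean of all tested compounds plus 3 SD, cut at about 49% in these data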
MT1-MMP txn act = activates MT1-MMP transcription; 86,000 tested, 0.16% active; HT1080 MT1-MMP promoter luciferase reporter, luminescence, overnight; hits give high values; activation factor at 10 µM;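 active = activation factor of at least 2 for MT1-MMP transcription at 10 µM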
TNAP act mid DEA = human TNAP activation, intermediate phosphate acceptor; 64,000 tested, under 10 active; activation factor at 20 µM; purified TNAP, CDP-star luminescence, 100 mM DEA, 30 min; hits give high values; scale: 0 levamisole-inhibited, 1 vehicle-only enzyme;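 active = activation factor of at least 2 at 20 µM, relative to controls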
Target sequence (P05186 whole entry, looked up): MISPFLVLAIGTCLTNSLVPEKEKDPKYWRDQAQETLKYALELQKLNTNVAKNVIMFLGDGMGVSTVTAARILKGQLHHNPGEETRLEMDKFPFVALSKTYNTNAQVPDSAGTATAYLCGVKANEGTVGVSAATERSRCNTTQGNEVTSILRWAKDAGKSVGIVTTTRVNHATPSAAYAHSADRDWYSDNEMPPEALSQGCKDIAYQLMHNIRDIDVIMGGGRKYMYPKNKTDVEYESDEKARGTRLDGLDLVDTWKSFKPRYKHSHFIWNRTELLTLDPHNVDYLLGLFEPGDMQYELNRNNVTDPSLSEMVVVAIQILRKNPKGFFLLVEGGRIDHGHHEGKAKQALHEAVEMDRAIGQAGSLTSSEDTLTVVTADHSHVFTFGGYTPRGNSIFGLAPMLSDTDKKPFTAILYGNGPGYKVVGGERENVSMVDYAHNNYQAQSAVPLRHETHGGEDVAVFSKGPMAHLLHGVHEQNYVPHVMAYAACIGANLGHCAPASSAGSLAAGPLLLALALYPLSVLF
E coli RNAP = Escherichia coli RNA polymerase inhibition | P0A8V2 | E. coli RNA polymerase, fluorescence transcription assay | 62,000 tested, 0.2% active | inhibition, %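 (tested at 10 µM)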 | AID 559; in the data active = inhibition above about 20%
SF1 activator = activators of human nuclear receptor SF-1; Q13285; CHO-K1 Gal4-SF-1 LBD luciferase reporter; % increase over DMSO SF-1-specific signal; activation, % at 10 µM; 65,000 tested, 1.9% active; AID 522;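 active = activation above the mean activation of all tested compounds plus 3 SD, cut at about 50% in these data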
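Assay system – CHO-K1 cells with Gal4–hSF-1 LBD chimera plus Gal4-driven luciferase · Quantity – 4,000 cells per well · Times – compound added 1 h post-seeding, 20 h exposure at 37 °C, 5% CO2 · Measured by – luciferase light emission · Benchmarks – DMSO and mock-transfected background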
Large screens that a line does not name were inactive.

CCCc1cc(=O)[nH]c(SCC(=O)Nc2ccc(OC(F)F)cc2)n1	none
COC(=O)c1ccc(C(NC(=O)OCc2ccccc2)/C(C)=C/[C@@H](C)C(=O)NCc2nc3ccccc3s2)cc1 (stereo partly specified)	none (no result: RORA act, TNAP act mid DEA, E coli RNAP, SF1 activator)
Cc1cc(C(=O)CSc2nnnn2C)c(C)n1-c1cccc(F)c1	SF1 activator 53
O=C(OCC#CCSc1nnc(-c2ccccc2)o1)c1ccco1	none
O=c1c2c3c(sc2nc2n1CCCS2)CCCC3	SF1 activator 71
Cc1ccccc1OCCN1C(=O)c2ccccc2C1=O	none
Cc1cc(C)cc(-n2c(C)cc(C(=O)CSc3nnnn3C)c2C)c1	none (no result: RORA act, TNAP act mid DEA, E coli RNAP, SF1 activator)
CN(C)C(=O)c1c(NC(=O)c2ccco2)sc2c1CCCCC2	none (no result: RORA act, TNAP act mid DEA, E coli RNAP, SF1 activator)
O=C(Nc1cccc(Br)c1)c1ccn[nH]1	RORA act 54
COc1ccc(NC(=O)Nc2ccc(OC)cc2)cc1	none (no result: RORA act, TNAP act mid DEA, E coli RNAP, SF1 activator)
Cc1ccc(-n2cc(-c3ccccc3)[nH]c2=O)cc1F	SF1 activator 87
CN1CCN(c2nc(N3CCN(c4ccccc4)CC3)ncc2F)CC1	none
Cc1cnc(C(=O)Nc2nnc(C(C)C)s2)cn1	SF1 activator 68.5
Cc1ccc(Oc2ccc(NC(=O)c3ccco3)cc2)cc1	SF1 activator 73
Cc1cc2c(c(SCC(=O)NCCc3ccccc3)n1)C(=O)OC2	none (no result: RORA act, TNAP act mid DEA, E coli RNAP, SF1 activator)
O=c1c2c3c(sc2nc2n1CCCCC2)CCCCC3	RORA act 55
O=C(CSCC(=O)N1CCOCC1)Nc1nc(-c2ccc3c(c2)OCO3)cs1	RORA act 52.3
COc1cccc(-c2csc(N3CCN(C(=O)C4CCCCC4)CC3)n2)c1	none
Nc1nc(-c2ccccc2)nc(-c2ccccc2O)n1	none (no result: TNAP act mid DEA, E coli RNAP)
CCc1ccc2nc(NC(=O)c3cc(C)on3)sc2c1	RORA act 69, SF1 activator 117 (no result: E coli RNAP)
O=C(Nc1ccccc1)Nc1ccc2snnc2c1	none (no result: RORA act, TNAP act mid DEA, E coli RNAP, SF1 activator)
Cc1cccc(N(C)C(=O)c2cc3cc4ccc(C)cc4nc3o2)c1	none
COc1ccc(N(CC(=O)Nc2cc(C)ccc2OC)S(=O)(=O)c2c(C)noc2C)cc1	SF1 activator 53.6
O=C(Oc1nsnc1N1CCOCC1)N1CCOCC1	E coli RNAP 31
Cn1c(CSc2ccccc2)c(C#N)c2ccccc21	RORA act 61
C=CCSc1nnc2c(n1)[nH]c1c(C)cccc12	RORA act 84
CCOP(=O)(OCC)C(C#N)=C1SCN(c2ccccc2)CS1	none (no result: RORA act, TNAP act mid DEA, E coli RNAP, SF1 activator)
COc1ccc(NC(=O)c2ccco2)cc1NC(=O)c1ccc(C)cc1	none (no result: MT1-MMP txn act)
Cc1ccc(-n2ncc3c2ncn2c(C)nnc32)cc1C	RORA act 60
Cc1ccc(NC(=O)c2ccc(OC(=O)c3ccco3)cc2)cc1	RORA act 51, SF1 activator 52
CC(C)c1cc(C(=O)NC2CCCCC2)no1	SF1 activator 54.0
Cc1cc(C)c2nc(NC(=O)c3cc(C)on3)sc2c1	none (no result: RORA act, TNAP act mid DEA, E coli RNAP, SF1 activator)
O=C1c2ccccc2C(=O)N1CCOc1ccccc1	MT1-MMP txn act 2.1 (no result: RORA act, TNAP act mid DEA, E coli RNAP, SF1 activator)
CC(C)(C)n1ncc2c(=O)n(CC(=O)NCc3ccccc3Cl)cnc21	SF1 activator 74 (no result: TNAP act mid DEA)
CCC/C=C(\CCC)C(NC(=O)C(C)(C)C)c1ccc(C(=O)OC)cc1 (stereo unspecified)	none (no result: RORA act, TNAP act mid DEA, E coli RNAP, SF1 activator)
CC1CC1C(=O)OCc1cc(=O)n2cc(Br)ccc2n1 (stereo unspecified)	SF1 activator 55
CC(=O)c1c(C)[nH]c(C(=O)NCCC2=CCCCC2)c1C	RORA act 68.6, SF1 activator 84.3
COCCCn1cnc2oc3nc4ccccc4nc3c2c1=O	RORA act 50
CCCC(=O)NCCCc1nc2ccccc2n1C(C)C	none
COc1ccccc1Cn1c2nc3ccccc3nc2c2c(=O)n(CC(C)C)cnc21	none
COC(=O)Cn1c(C(=O)N2CCCC2)cc2c1C[C@H]1CN(C(=O)c3ccccc3)[C@@](Cc3ccccc3)(C(=O)OC)[C@@H]21	none (no result: RORA act, TNAP act mid DEA, E coli RNAP, SF1 activator)
N#Cc1c(/N=C/c2cc(Br)cs2)sc2c1CCC2	MT1-MMP txn act 2.2 (no result: RORA act, TNAP act mid DEA, E coli RNAP, SF1 activator)
Cc1c(C)n(CC(O)CN2C(=O)c3ccccc3S2(=O)=O)c2ccccc12 (stereo unspecified)	none (no result: RORA act, TNAP act mid DEA, E coli RNAP, SF1 activator)
COc1ccc2c(c1)S/C(=C\C(=O)c1ccncc1)N2C	RORA act 57.6
COC(=O)C(C)Sc1nc2c(c(-c3ccc(OC)cc3)c1C#N)-c1ccccc1C2=O (stereo unspecified)	none (no result: RORA act, TNAP act mid DEA, E coli RNAP, SF1 activator)
COc1ccc(NC(=O)Nc2nccs2)cc1	RORA act 64, SF1 activator 73
Cc1nc2ccc(NC(=O)N3CCSCC3)cc2s1	none
c1ccc2c(c1)NC1(CCCC1)n1c-2nc2ccccc21	SF1 activator 59 (no result: E coli RNAP)
COc1cccc(C(=O)/C=C/Nc2cc(C)ccc2O)c1	SF1 activator 56.0
C=CCNC(=O)c1cc(-c2ccc(Br)cc2)on1	RORA act 61
CC(=O)c1cccc(NC(=O)c2cnn3ccccc23)c1	SF1 activator 66.6
O=C(Nc1ccc2c(c1)OCO2)c1cnc2n(c1=O)CCS2	SF1 activator 62
COC(=O)c1ccc(C(NC(=O)OCc2ccccc2)/C(C)=C/[C@@H](C)CO)cc1 (stereo partly specified)	none (no result: RORA act, TNAP act mid DEA, E coli RNAP, SF1 activator)
COC(=O)c1cc(OC)c(OC)cc1NC(=O)Nc1ccc(OC)cc1	none (no result: RORA act, TNAP act mid DEA, E coli RNAP, SF1 activator)
COc1ccccc1-c1cc(C(=O)NC(C)C)no1	SF1 activator 69
Nc1nc2sc3c(c2c(=O)s1)CCCC3	SF1 activator 56
O=C(NCc1ccccn1)c1coc(=O)c(Br)c1	none
CC(C)c1nnc(NC(=O)c2cnccn2)s1	SF1 activator 50.7
CCCCNC(=O)c1cc(-c2ccc(F)cc2)on1	RORA act 72
NC(=O)c1ccsc1NC(=O)COc1ccccc1	SF1 activator 67.6
COc1cccc(-c2csc(NC(=O)C3CC3)n2)c1	RORA act 74, SF1 activator 60
O=C(Nc1cc(C(F)(F)F)ccc1N1CCOCC1)c1cn2ccccc2n1	none (no result: RORA act, TNAP act mid DEA, E coli RNAP, SF1 activator)
O=c1oc2ccccc2cc1-c1nnc(NCc2ccco2)s1	none (no result: RORA act, TNAP act mid DEA, E coli RNAP, SF1 activator)
CC(C)Cc1[nH]c(=O)c(C#N)c2c1COC(C)(C)C2	none
CC(=O)c1cccc(NC(=O)c2cc3ccccn3n2)c1	none
Fc1ccc(Cn2nnnc2CN2CCc3ccccc3C2)cc1	none
COc1cccc(NC(=O)c2cccc(OC)c2OC)c1	none
CCCc1cc(C(=O)N(C2CCCCC2)C2CCCCC2)no1	none
c1csc(-c2ccc3ccccc3n2)c1	SF1 activator 78.9
COc1cccc2c(=O)c(SC(F)(F)C(F)C(F)(F)F)c(C)[nH]c12 (stereo unspecified)	SF1 activator 51
O=C(Nc1sc2c(c1C(=O)O)CCCCC2)c1ccco1	RORA act 62, SF1 activator 57
CCc1ccccc1Nc1nc(N)nc(COC(=O)c2cccn2C)n1	none
CCOC(=O)c1[nH]c2ccc(C)cc2c1N	SF1 activator 73
O=C(c1ccco1)N1CCN(c2ncnc3c(-c4ccccc4)nsc23)CC1	RORA act 62 (no result: E coli RNAP)
COc1ccc(NC(=O)Nc2ccc(N(C)C)cc2)cc1	RORA act 58
O=c1c2c3c(sc2nc2n1CCCCC2)CCCC3	RORA act 106, SF1 activator 60
